# Screens as filed in PubChem.
# A selection: hits, their analogues and other compounds. The true share with any hit is near 5.6%.
# MPTP block – permeability transition pore inhibition | inhibition, % at 10 µM | actives 1.4% (n = 360,000) | isolated mouse mitochondria, Ca2+ swelling absorbance, 30 min | AID 602449;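 active means inhibition of 50% or more, scaled per plate between neutral and stimulator controls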;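 further: 0% = DMSO wells given calcium and 100% = 1 mM EGTA wells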
# UPR CHOP act – activators of apoptotic arm of unfolded protein response (CHOP); CHO-CHOP luciferase reporter, UPR activation, luminescence; percent of tunicamycin response over DMSO baseline; activation, % at 10 µM; actives 0.34% (n = 330,000);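 active means at 10 µM dose, activation of 40% or more, normalized to positive control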;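 further: 100% = tunicamycin at 10 µg/mL and 0% = DMSO alone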
#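 System: CHO-CHOP luciferase reporter cell line; amount: 500 cells/well; buffer or medium: F12 medium containing 10% fetal bovine serum; incubation: 6 h compound exposure at 37 °C after overnight seeding; measured by: luciferase luminescence after 10 min with Steady-Glo reagent; evaluation: % reporter activation, DMSO baseline versus tunicamycin full activation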
# GRIN3A LBD mod – NR3A (human) ligand-binding domain modulation | actives 2.5% (n = 340,000) | AID 1259313 | NR3A LBD differential scanning fluorimetry, Tm shift; 0% = protein alone, 100% = glycine-bound protein | Tm shift relative to glycine control, % at 25 µM;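 active means melting temperature shift of at least 10% of the positive control shift, at one fixed dose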
# aDG glyco up – alpha-DG glycosylation activation | Pro5-aDG cells, alpha-DG glycosylation AlphaScreen (IIH6); 0% Pro5, 100% B10-LARGE cell signal | actives 0.22% (n = 360,000) | activation, % at 10 µM;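 active means activation of at least 8% versus controls, or a plate z-score of at least 8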;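 further: Pro5 are CHO cells carrying HIG-tagged alpha-DG that lacks glycosylation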
# XBP1 UPR activ – adaptive UPR (XBP1) activation | AID 463104 | activation, % at 20 µM | CHO-XBP1 luciferase reporter, IRE1-XBP1 UPR activation, luminescence; percent of tunicamycin response, DMSO as zero | actives 0.33% (n = 330,000);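 active means versus positive control, 20 µM dose yields 30% or more activation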;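 further: 100% = tunicamycin at 10 µg/mL and 0% = DMSO only wells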
#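 Assay system: CHO-XBP1 luciferase reporter cells; Schedule: 6 h treatment, 37 °C; Detection: glow luminescence from Steady-Glo reagent; Benchmarks: high control tunicamycin 10 µg/mL final, low control DMSO vehicle only.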
# CHOP inhibitor – inhibitors of CHOP induction in ER stress response; CHO-K1 CHOP-promoter luciferase, tunicamycin-induced, 15-18 h; inhibition, % at 10 µM; actives 3.8% (n = 220,000);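 active means compounds that reduced the stress-induced luciferase reporter signal by more than about 70% of percent inhibition, limit read from the data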;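 further: 0% = tunicamycin plus vehicle and 100% = wells without tunicamycin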
# CHOP UPR conf – apoptotic UPR (CHOP) activation, confirmed. shares compounds with UPR CHOP act. CHO-CHOP cells, CHOP-luciferase reporter luminescence; percent of tunicamycin response, DMSO as zero. activation, % at 10 µM. actives 64% (n = 1,000); in the data active means activation above about 33%;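 further: 0% = DMSO wells and 100% = tunicamycin 10 µg/mL wells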
# * = called active by the depositor; / = no result shown.
SMILES,MPTP block,UPR CHOP act,GRIN3A LBD mod,aDG glyco up,XBP1 UPR activ,CHOP inhibitor,CHOP UPR conf
Oc1ccc(-c2nc(-c3ccc(O)c(O)c3)cs2)cc1,16,146*,21*,0,9,/,96*
O=c1cc(-c2ccccc2)nc2cc(-c3ccc(Br)cc3)[nH]n12,3,5,0,0,-1,/,/
CC1(c2cccc(Br)c2)NC(=O)NC1=O (stereo not given),-1,1,-1,0,-5,/,/
O=C1[C@@H]2[C@@H]3C[C@@H]([C@H]4ON=C(c5ccc(Cl)cc5)[C@@H]34)[C@@H]2C(=O)N1C1CCCCC1,3,-1,-4,0,-4,61,/
Cc1ccc(N2C(=O)c3ccccc3C2=O)nc1,-1,/,0,0,/,/,/
Cc1cc(-n2c(C)cc(C(=O)CCl)c2C)no1,0,171*,-1,0,1,-291,263*
COC(=O)c1cc(=O)n(Cc2ccc3c(c2)OCO3)c(=Nc2ccc(F)c(Cl)c2)s1,3,62*,-4,0,3,-30,73*
O=C(Nc1scc(-c2ccc(Br)cc2)c1C(=O)O)c1ccccc1F,6,56*,-5,0,5,/,5
CSc1ccc(Cl)c(C(=O)Nc2cc(S(=O)(=O)N3CCOCC3)ccc2N2CCOCC2)c1,1,-2,-2,0,-4,/,/
CCN(c1ccccc1)S(=O)(=O)c1ccc(Cl)c(C(=O)NCc2ccco2)c1,1,0,1,0,-1,/,/
COc1ccccc1-n1cnnc1SCC(=O)c1cc(C)n(Cc2cccs2)c1C,7,0,-3,0,0,32,/
Oc1ccc(Nc2nc(-c3ccc4ccccc4c3)cs2)cc1,3,63*,/,-1,17,/,30
C/C(=N/NC(=O)c1ccc(Br)o1)c1cccc(NC(=O)c2ccc(F)cc2)c1,1,0,-3,0,-1,/,/
COc1ccc(/C=C2\CN(Cc3ccccc3)C/C(=C\c3ccc(OC)c(O)c3)C2=O)cc1O,0,51*,3,0,-8,/,43*
CCCCC1CCC(C(=O)N(CCCC)c2c(N)n(CCCC)c(=O)[nH]c2=O)CC1 (stereo not given),-2,115*,-1,0,13,/,35*
O=C1OCCC1Sc1nc2ccccc2c(=O)n1Cc1ccccc1 (stereo not given),-3,-1,0,0,-2,14,/
OC[C@@H]1CN(Cc2ccco2)C[C@H](n2cnc3c(NC4CC4)ncnc32)O1,-1,/,/,0,/,/,/
[N-]=[N+]=Nc1ccc(C(=O)CSC[C@H](NC(=O)CC[C@H](N)C(=O)O)C(=O)NCC(=O)O)cc1,/,/,/,/,/,17,/
CC(C)(C)C(=O)N1CCN(c2ccc(NC(=O)c3ccc([N+](=O)[O-])o3)cc2)CC1,1,59*,1,0,2,/,87*
O=[N+]([O-])c1ccccc1CN1CCN(Cc2c[nH]c3ccccc23)CC1,/,49*,0,/,17,-77,21
Cn1c(/C=C/c2ccc([N+](=O)[O-])o2)nc2ccccc2c1=O,-3,127*,4,-1,6,/,75*
O=C(Nc1cccc([N+](=O)[O-])c1)c1ccncc1,-2,-1,1,0,0,9,/
CCCn1c(=O)c(C(=O)NC(C)c2ccccc2)c(O)c2ccccc21 (stereo not given),2,1,4,0,1,/,/
CCOC(=O)c1c(CSC(=N)N)n(-c2ccc(C)cc2)c2cc(Br)c(OC(C)=O)cc12,0,56*,0,-1,-6,-13,73*
CCOC(=O)c1c(-c2ccc(-c3ccccc3)cc2)csc1NC(=O)CNCCN(C)C,-3,42*,/,0,10,/,119*
SMILES,MPTP block,UPR CHOP act,GRIN3A LBD mod,aDG glyco up,XBP1 UPR activ,CHOP inhibitor,CHOP UPR conf
COc1ccc(CCNC(=O)CC(c2ccccc2)c2cccc(C)c2O)cc1OC (stereo not given),6,0,0,0,-2,22,/
O=S(=O)(Nc1cccc2cccnc12)c1ccc(S(=O)(=O)N2CCCC2)cc1,-2,134*,-6,1,-7,-33,99*
CSC(=S)N/N=C(\C)c1ccccc1,-1,109*,-4,0,2,-122,79*
O=c1[nH]c(CSc2nc3ccccc3[nH]2)nc2c1cnn2-c1ccccc1,4,1,-11,2,-3,56,/
COc1ccc(NS(=O)(=O)c2ccc3ccccc3c2)c2ncccc12,-2,137*,-6,0,3,/,418*
O=C1c2cccc3c([N+](=O)[O-])ccc(c23)C(=O)N1CCc1ccccn1,5,58*,0,0,9,-51,24
Oc1ccc(N=Nc2ccccc2)cc1,1,6,5,0,7,/,/
O=C(Cn1c(=O)oc2cc(S(=O)(=O)N3CCc4ccccc43)ccc21)N1CCCCC1,-2,2,3,0,-7,22,/
Cc1ccc(SC2=C(Sc3ccc(C)cc3)C(=O)c3ccccc3C2=O)cc1,1,215*,-18,0,0,-44,2
Cc1ccc(C(=O)/C=C/C(=O)c2ccc(C)cc2)cc1,-2,139*,-2,0,-7,106*,370*
COc1cc(NC(C)=O)ccc1-c1cc2ccccc2oc1=O,1,2,-2,0,0,4,/
COc1ccccc1NC(=O)c1cnc(SCC(=O)NCC2CCCO2)n(C)c1=O (stereo not given),-1,57*,-1,0,-2,/,34*
CCOc1ccc(/C=C/[N+](=O)[O-])c2ccccc12,4,221*,3,-1,-4,51,-9
CCSC1(SCC)N=C(N)C2(C#N)C(c3ccc(F)cc3)C12C#N (stereo not given),1,61*,-4,0,0,82*,124*
COc1cc(Cl)c(NC2=CC(=O)C(=O)c3ccccc32)c(OC)c1,4,51*,3,2,13,/,18
COC(=O)c1cc(=O)n(CCc2ccc(OC)cc2)c(=Nc2ccc(F)c(Cl)c2)s1,1,60*,2,0,10,-34,40*
Cc1ccccc1CS(=O)(=O)c1ncc(Cl)c(C(=O)Nc2ccc(F)cc2)n1,-2,187*,-6,0,-9,/,101*
CCNC(=S)NNC(=O)c1cc(-c2ccc(OCC)cc2)nc2ccccc12,2,-5,1,0,-4,49,/
CCOC(=O)COc1ccc2nsnc2c1,-2,-1,-8,0,-4,13,/
c1cc(-c2ccc3nncn3c2)ccc1CN1CCOCC1,19,/,/,0,/,/,/
